How the values were obtained:
[1] = molecular target: T1, Human immunodeficiency virus type 1 protease (Human immunodeficiency virus 1, UniProt Q72874); test: Inhibition of HIV-1 Protease.
How it was run: (§1)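 Continuous fluorometric HIV-1 protease assay. Substrate 2-(aminobenzoyl)-Thr-Ile-Nle-Phe(p-NO₂)-Gln-ArgNH₂ (Km = 37 μM). MVT-101 (Ac-Thr-Ile-Nle[CH₂NH]Nle-Gln-ArgNH₂) served as positive control. IC₅₀ values were determined from inhibition of substrate cleavage; compounds giving under 50% inhibition at 10 μM were flagged.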

[2] = molecular target: T1, Human immunodeficiency virus type 1 protease; test: Compounds were tested for their concentration to inhibit the HIV-1 Protease; how it was run: as §1
[3] = molecular target: Human immunodeficiency virus type 1 protease (Human immunodeficiency virus 1) (UniProt Q72874); test: Inhibition of HIV-1 Protease; set-up: concentration or dose not given beside the values; settings: concentration not given here
How it was run: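 Continuous fluorometric cleavage of 2-(aminobenzoyl)-Thr-Ile-Nle-Phe(p-NO2)-Gln-ArgNH2 (Km = 37 μM); IC50 determined, with MVT-101 (Ac-Thr-Ile-Nle[CH2NH]Nle-Gln-ArgNH2) as positive control.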

[4] = test system: CEM (Homo sapiens); test: Toxic dose required for 50% in uninfected cells

Structure (SMILES): CC(C)CN(C[C@H](O)[C@H](Cc1ccccc1)NC(=O)[C@H](CC(N)=O)NC(=O)c1ccc2ccccc2n1)C(=O)NC(C)(C)C
- IC50 [1]: 10000 nM

Structure (SMILES): CCCNC(=O)N(CC(C)C)C[C@@H](O)[C@H](Cc1ccccc1)NC(=O)[C@H](CC(N)=O)NC(=O)OCc1ccccc1
- IC50 [1]: 518 nM

Structure (SMILES): CC(C)CN(C[C@@H](O)[C@H](Cc1ccccc1)NC(=O)[C@H](CC(N)=O)NC(=O)OCc1ccccc1)C(=O)NC(C)C
- IC50 [1]: 260 nM

Structure (SMILES): CC(C)CN(C[C@H](O)[C@H](Cc1ccccc1)NC(=O)[C@H](CC(N)=O)NC(=O)OCc1ccccc1)C(=O)NC(C)(C)C
- IC50 [1]: 54000 nM

Structure (SMILES): CC(C)(C)NC(=O)N(Cc1ccncc1)C[C@@H](O)[C@H](Cc1ccccc1)NC(=O)[C@H](CC(N)=O)NC(=O)OCc1ccccc1
- IC50 [1]: 105 nM

Structure (SMILES): CCCC[C@@H](CN[C@@H](CCCC)C(=O)N[C@@H](CCC(N)=O)C(=O)N[C@@H](CCCNC(=N)N)C(N)=O)NC(=O)[C@@H](NC(=O)[C@@H](NC(C)=O)[C@@H](C)O)[C@@H](C)CC
- IC50 [1]: 1900 nM

Structure (SMILES): CCCCNC(=O)N(CC(C)C)C[C@@H](O)[C@H](Cc1ccccc1)NC(=O)[C@H](CC(N)=O)NC(=O)OCc1ccccc1
- IC50 [1]: 940 nM

Structure (SMILES): CNC(=O)N(CC(C)C)C[C@@H](O)[C@H](Cc1ccccc1)NC(=O)[C@H](CC(N)=O)NC(=O)OCc1ccccc1
- IC50 [2]: 1500 nM

Structure (SMILES): CCCCNC(=O)N(C)C[C@@H](O)[C@H](Cc1ccccc1)NC(=O)[C@H](CC(N)=O)NC(=O)OCc1ccccc1
- inhibition [3]: < 50%

Structure (SMILES): C[C@@H](c1ccccc1)N(C[C@@H](O)[C@H](Cc1ccccc1)NC(=O)[C@H](CC(N)=O)NC(=O)OCc1ccccc1)C(=O)NC(C)(C)C
- IC50 [1]: 5100 nM

Structure (SMILES): CC(C)(C)NC(=O)N(Cc1ccccc1)C[C@@H](O)[C@H](Cc1ccccc1)NC(=O)[C@H](CC(N)=O)NC(=O)c1ccc2ccccc2n1
- IC50 [1]: 3 nM
- TD50 [4]: 700 µM

Structure (SMILES): CC(C)CCN(C[C@@H](O)[C@H](Cc1ccccc1)NC(=O)[C@H](CC(N)=O)NC(=O)c1ccc2ccccc2n1)C(=O)NC(C)(C)C
- IC50 [1]: 3 nM
- TD50 [4]: 50 µM

Structure (SMILES): C[C@H](c1ccccc1)N(C[C@@H](O)[C@H](Cc1ccccc1)NC(=O)[C@H](CC(N)=O)NC(=O)OCc1ccccc1)C(=O)NC(C)(C)C
- IC50 [1]: 6500 nM

Structure (SMILES): CNC(=O)N(C)C[C@@H](O)[C@H](Cc1ccccc1)NC(=O)[C@H](CC(N)=O)NC(=O)OCc1ccccc1
- inhibition [3]: < 50%

Structure (SMILES): CCCCNC(=O)N(CC(C)C)C[C@@H](O)[C@H](Cc1ccccc1)NC(=O)[C@H](CC(N)=O)NC(=O)c1ccc2ccccc2n1
- IC50 [1]: 126 nM

Structure (SMILES): CCCCNC(=O)N(CC(C)C)C[C@H](O)[C@H](Cc1ccccc1)NC(=O)[C@H](CC(N)=O)NC(=O)OCc1ccccc1
- inhibition [3]: < 50%

Structure (SMILES): CC(C)(C)NC(=O)N(CC1CCCCC1)C[C@@H](O)[C@H](Cc1ccccc1)NC(=O)[C@H](CC(N)=O)NC(=O)OCc1ccccc1
- IC50 [1]: 29 nM

Structure (SMILES): CNC(=O)N(C)C[C@H](O)[C@H](Cc1ccccc1)NC(=O)[C@H](CC(N)=O)NC(=O)OCc1ccccc1
- inhibition [3]: < 50%

Structure (SMILES): CC(C)CCN(C[C@@H](O)[C@H](Cc1ccccc1)NC(=O)[C@H](CC(N)=O)NC(=O)OCc1ccccc1)C(=O)NC(C)(C)C
- IC50 [1]: 13 nM

Structure (SMILES): CCNC(=O)N(CC(C)C)C[C@@H](O)[C@H](Cc1ccccc1)NC(=O)[C@H](CC(N)=O)NC(=O)OCc1ccccc1
- IC50 [1]: 330 nM

Structure (SMILES): CC(C)(C)NC(=O)N(CC1CCCCC1)C[C@@H](O)[C@H](Cc1ccccc1)NC(=O)[C@H](CC(N)=O)NC(=O)c1ccc2ccccc2n1
- IC50 [1]: 5 nM

Structure (SMILES): CC(C)CN(C[C@@H](O)[C@H](Cc1ccccc1)NC(=O)[C@H](CC(N)=O)NC(=O)c1ccc2ccccc2n1)C(=O)NC(C)(C)C [TELINAVIR]
- IC50 [1]: 6 nM
- TD50 [4]: 50 µM

Structure (SMILES): CCCCNC(=O)N(C)C[C@H](O)[C@H](Cc1ccccc1)NC(=O)[C@H](CC(N)=O)NC(=O)OCc1ccccc1
- inhibition [3]: < 50%

Structure (SMILES): CNC(=O)N(CC(C)C)C[C@H](O)[C@H](Cc1ccccc1)NC(=O)[C@H](CC(N)=O)NC(=O)OCc1ccccc1
- inhibition [3]: < 50%

Structure (SMILES): CC(C)CN(C[C@@H](O)[C@H](Cc1ccccc1)NC(=O)[C@H](CC(N)=O)NC(=O)OCc1ccccc1)C(=O)NC(C)(C)C
- IC50 [1]: 35 nM

Structure (SMILES): CC(C)(C)NC(=O)N(Cc1ccncc1)C[C@@H](O)[C@H](Cc1ccccc1)NC(=O)[C@H](CC(N)=O)NC(=O)c1ccc2ccccc2n1
- IC50 [1]: 19 nM
- TD50 [4]: 300 µM

Structure (SMILES): CC(C)(C)NC(=O)N(Cc1ccccc1)C[C@@H](O)[C@H](Cc1ccccc1)NC(=O)[C@H](CC(N)=O)NC(=O)OCc1ccccc1
- IC50 [1]: 19 nM

Source: ChEMBL document CHEMBL1126824, “Discovery of a novel class of potent HIV-1 protease inhibitors containing the (R)-(hydroxyethyl)urea isostere” (J Med Chem, 1993)
